Here are results for 8 compounds from ChEMBL document CHEMBL1811770, “Synthesis and structural investigation of some pyrimido[5,4-c]quinolin-4(3H)-one derivatives with a long-chain arylpiperazine moiety as potent 5-HT(1A/2A) and 5-HT(7) receptor ligands” (Eur J Med Chem, 2011).

The target in experiment [1] is 5-hydroxytryptamine receptor 2A (Rattus norvegicus) (UniProt P14842). The experiment in a line: Displacement of [3H]ketanserin from 5HT2A receptor in rat cortex membrane at 10^-6 M by radioligand binding assay. The experiment is classed as cell membranes. An outline of the steps:
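Single-point screen at 1 µM, reported as % inhibition of [3H]-ketanserin (88.0 Ci/mmol) binding. Non-specific binding was defined with 1 µM methysergide. Compounds inhibiting at least 85% went on to full competition.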
In general terms: Loss of bound radioactivity is the signal in a displacement assay; it reports binding, not function.

The target of experiment [2] is 5-hydroxytryptamine receptor 7 (Homo sapiens, UniProt P34969). The experiment in a line: Displacement of [3H]-5-CT from human 5-HT7b receptor expressed in HEK293 cells by radioligand binding assay. The experiment is classed as cell-based. An outline of the steps:
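Membranes from HEK-293 cells stably expressing human 5-HT7b receptor, with [3H]-5-CT (93.0 Ci/mmol) as radioligand. Full competition used 7–9 concentrations of test compound, each run in triplicate. Ki was derived from the inhibition.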

Experiment [3] deals with T1, 5-hydroxytryptamine receptor 1A (Rattus norvegicus, UniProt P19327).
T1 sequence (P19327 whole entry): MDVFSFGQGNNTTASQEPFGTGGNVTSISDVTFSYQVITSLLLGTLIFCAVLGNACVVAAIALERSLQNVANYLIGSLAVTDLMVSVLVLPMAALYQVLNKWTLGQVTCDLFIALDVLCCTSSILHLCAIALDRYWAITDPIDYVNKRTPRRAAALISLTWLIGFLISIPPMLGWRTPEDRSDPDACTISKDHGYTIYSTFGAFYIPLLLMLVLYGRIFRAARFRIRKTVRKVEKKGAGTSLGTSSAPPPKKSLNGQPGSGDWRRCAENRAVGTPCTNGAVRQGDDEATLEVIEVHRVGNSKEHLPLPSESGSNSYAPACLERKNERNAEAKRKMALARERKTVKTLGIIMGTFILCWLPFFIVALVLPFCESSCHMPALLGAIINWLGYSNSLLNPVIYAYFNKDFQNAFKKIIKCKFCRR
The experiment in a line: Displacement of [3H]8-OH-DPAT from 5HT1A receptor in rat hippocampal membrane by radioligand binding assay. Type of experiment: cell membranes, Hippocampus. An outline of the steps:
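Rat hippocampal membranes were incubated with [3H]-8-OH-DPAT (170 Ci/mmol), with 10 µM 5-HT for non-specific binding. Competition used 7–9 test concentrations, each in triplicate, to give Ki. Values are means of three experiments run in triplicate.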

Experiment [4] has as its target T2, 5-hydroxytryptamine receptor 1A (Rattus norvegicus) (UniProt P19327).
T2 sequence (whole entry): T1 sequence (P19327 whole entry)
As to the kind of experiment: Displacement of [3H]8-OH-DPAT from 5HT1A receptor in rat hippocampal membrane at 10^-6 M by radioligand binding assay. As to conditions: Hippocampus. The experiment is classed as cell membranes. In a few lines: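 Single-point screen at 1 µM on rat hippocampal membranes, reported as % inhibition of [3H]-8-OH-DPAT (170 Ci/mmol) binding. Non-specific binding was defined with 10 µM 5-HT. Compounds inhibiting at least 85% went on to full competition.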

5-hydroxytryptamine receptor 7, sequence (P34969 whole entry): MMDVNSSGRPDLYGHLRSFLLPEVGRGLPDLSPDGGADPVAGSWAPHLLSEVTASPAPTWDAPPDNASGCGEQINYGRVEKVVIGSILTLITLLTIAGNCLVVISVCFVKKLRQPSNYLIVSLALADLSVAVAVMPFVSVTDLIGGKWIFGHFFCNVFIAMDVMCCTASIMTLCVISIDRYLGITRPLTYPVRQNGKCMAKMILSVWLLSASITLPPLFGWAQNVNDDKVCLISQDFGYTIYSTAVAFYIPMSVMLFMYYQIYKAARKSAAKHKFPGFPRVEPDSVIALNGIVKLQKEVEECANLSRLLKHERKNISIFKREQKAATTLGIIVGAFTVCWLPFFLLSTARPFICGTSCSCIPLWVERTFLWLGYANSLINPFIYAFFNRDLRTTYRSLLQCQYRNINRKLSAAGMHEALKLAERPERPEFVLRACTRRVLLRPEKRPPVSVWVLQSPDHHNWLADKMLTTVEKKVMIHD
5-hydroxytryptamine receptor 2A (Rattus norvegicus), sequence (P14842 whole entry): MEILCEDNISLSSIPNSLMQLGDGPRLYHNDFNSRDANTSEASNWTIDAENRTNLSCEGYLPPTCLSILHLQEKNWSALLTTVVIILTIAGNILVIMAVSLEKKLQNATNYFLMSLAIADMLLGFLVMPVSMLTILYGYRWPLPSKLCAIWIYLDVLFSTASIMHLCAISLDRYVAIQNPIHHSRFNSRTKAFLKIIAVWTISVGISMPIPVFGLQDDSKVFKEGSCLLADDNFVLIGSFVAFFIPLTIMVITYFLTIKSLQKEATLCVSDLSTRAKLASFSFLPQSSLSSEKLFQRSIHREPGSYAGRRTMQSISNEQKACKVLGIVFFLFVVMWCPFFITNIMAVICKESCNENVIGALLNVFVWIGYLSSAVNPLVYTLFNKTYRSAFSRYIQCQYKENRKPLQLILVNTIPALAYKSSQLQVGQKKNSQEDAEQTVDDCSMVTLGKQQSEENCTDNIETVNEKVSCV

Consider `O=c1c2cnc3ccccc3c2ncn1CCCCN1CCN(c2ccccc2)CC1`, for which the inhibition (commonly the percentage by which the read-out fell short of the control) in experiment [1] came out at 76%; in experiment [4], 93%. Also, the Ki (in general, a dissociation constant, usually derived from enzyme kinetics or from competition with a known ligand) came out at 612 nM in experiment [2] and 28 nM in experiment [3].

With `O=c1c2cnc3ccccc3c2ncn1CCCCN1CCN(c2cccc(Cl)c2)CC1`, the inhibition in experiment [1] came to 84%; in experiment [4] it was 96%. In addition, the inhibition constant (Ki) in experiment [2] came to 184 nM; in experiment [3] it was 34 nM.

Regarding `O=c1c2cnc3ccccc3c2ncn1CCCCN1CCN(c2cccc(C(F)(F)F)c2)CC1`, the inhibition turned out to be 61% in experiment [1] and 89% in experiment [4]. For the same compound, the Ki in experiment [2] was 418 nM; in experiment [3], 127 nM.

For the compound `Cc1ccccc1N1CCN(CCCCn2cnc3c(cnc4ccccc43)c2=O)CC1`, the inhibition came to 82% in experiment [1] and 96% in experiment [4]. In addition, the results for the Ki in experiment [2] and in experiment [3] were 296 nM and 52 nM, respectively.

Consider `COc1ccccc1N1CCN(CCCCn2cnc3c(cnc4ccccc43)c2=O)CC1`, for which the figures for the inhibition in experiment [1] and in experiment [4] were 64% and 97%, respectively. Besides, the Ki in experiment [2] came out at 276 nM; in experiment [3], 6 nM.

For `O=c1c2cnc3ccccc3c2ncn1CCCCN1CCN(c2ccccc2Cl)CC1`, the inhibition came to 72% in experiment [1] and 92% in experiment [4]. For the same compound, the Ki came out at 153 nM in experiment [2] and 17 nM in experiment [3].

With `O=c1c2cnc3ccccc3c2ncn1CCCCN1CCN(c2ccccc2F)CC1`, the inhibition in experiment [1] turned out to be 79%; in experiment [4], 96%. For the same compound, the Ki in experiment [2] was 739 nM; in experiment [3], 63 nM.

Take `COc1cccc(N2CCN(CCCCn3cnc4c(cnc5ccccc54)c3=O)CC2)c1`: the inhibition stood at 76% in experiment [1] and 90% in experiment [4]. Also, the Ki in experiment [2] was 484 nM; in experiment [3], 31 nM.
